Numbering of substitutions follows the chain as printed. Names may count otherwise. Where two headings read alike, the source gives them in different places. One block for each molecule: values may come before it.
How the values were obtained:
BRAF(F667E) + KSR2:MEK1 = BRAF(F667E) + KSR2:MEK1 (Homo sapiens, UniProt Q6VAB6); test: bio-layer inferometry; type: binding; settings: compound 25 μM
[1] = target: KSR2 in purified KSR2-MEK1 complexes (Homo sapiens, UniProt Q6VAB6); test: ATP^biotin probe-labelling competition; type: binding
[2] = tested on: KSR-stimulated MEK and ERK phosphorylation in 293H cells; test: KSR-driven MAPK signalling reconstitution; type: cell-based; settings: 5 μM, 2 h
[3] = tested on: MEK phosphorylation by BRAF or CRAF; test: RAF phosphorylation assay of KSR2-MEK1 or MEK1 in vitro; type: biochemical; settings: KSR absent or KSR2(A690F) mutant; compound 1 μM
[4] = target: MEK phosphorylation by BRAF or CRAF (Homo sapiens, UniProt Q6VAB6); test: as above; type: biochemical; settings: KSR2-MEK1; compound 1 μM
[5] = tested on: BRAF(V600E)-induced MAPK activation in 293H cells; test: BRAF; type: cell-based; settings: 5 μM, 2 h
Method in brief: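 They were then exposed for 2 h to DMSO or 5μM test compound, alongside a reference RAF inhibitor. Cells were collected and western blotted for phospho-MEK1/2 (Ser218/Ser222) and phospho-ERK1/2 (T202/Y204). Primary antibodies were applied overnight in 5% BSA TBS-T.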

[6] = tested on: Phospho-AMPK in HCT116 cells; test: phospho-AMPK western blot; type: cell-based; settings: co-treatment with trametinib, 48 h
Method in brief: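 HCT116 cells received test compound and/or a MEK inhibitor for 48 h. Lysates were western blotted for phospho-AMPK, phospho-ERK and total MEK, with primary antibodies overnight in 5% BSA TBS-T. Signal was detected by chemiluminescence on a CCD imager, and band intensities were quantified.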

[7] = tested on: ERK phosphorylation in HCT-116 cells; test: phospho-ERK western blot; type: cell-based; settings: APS-2-79 treatment
MEK1 = MEK1 (Oryctolagus cuniculus, UniProt P29678); test: ATP^biotin probe-labelling competition; type: binding, rabbit; settings: read-out: IC50 (ATP), MEK1; free ATP vs 2 μM ATP^biotin, KSR2-MEK1 complexes
Method in brief: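 The probe transfers desthio-biotin onto active-site lysines of both KSR2 and MEK1. Biotin, total MEK and total KSR detected by western blot, giving probe-labelling versus ATP level for each partner.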

MEK1 (1-393) = MEK1 (1-393) (rabbit, UniProt P29678 1-393); test: BLI
KSR2(KD):MEK1 complex = KSR2(KD):MEK1 complex (human | rabbit, UniProt Q6VAB6 634-950; P29678 1-393); test: BLI

assembly of BRAF(F667E) and KSR2-MEK1 (in words) (BRAF(F667E) + KSR2:MEK1): did not impede
IC50 [1]: > 10 µM
KSR2-MEK1 probe competition (in words) [1]: essentially inactive
Molecule: COc1cc2ncnc(Nc3ccc(Oc4ccccc4)c(C)c3C)c2cc1OC.Cl [APS-3-77, N-(2,3-Dimethyl-4-phenoxyphenyl)-6,7-dimethoxyquinazolin-4-amine hydrochloride]

Molecule: COc1cc2nccc(Nc3ccc(Oc4ccccc4)cc3)c2cc1OC.Cl [APS-2-16, 6,7-Dimethoxy-N-(4-phenoxyphenyl)quinolin-4-amine hydrochloride]
KSR2-MEK1 probe competition (in words) [1]: moderately tolerated

KSR-stimulated MEK phosphorylation by RAF [4]: markedly reduced
enhancement in the IC90 of trametinib on ERK phosphorylation [7]: twofold enhancement
assembly of BRAF(F667E) and KSR2-MEK1 (in words) (BRAF(F667E) + KSR2:MEK1): did not associate
Molecule: COc1cc2ncnc(Nc3ccc(Oc4ccccc4)cc3C)c2cc1OC.O=C(O)C(F)(F)F [APS-2-79, 6,7-Dimethoxy-N-(2-methyl-4-phenoxyphenyl)quinazolin-4-amine 2,2,2-trifluoroacetate]
KSR-stimulated MEK and ERK phosphorylation ([2]; KSR(A690F) mutant): significantly diminished the activity
KSR-stimulated MEK and ERK phosphorylation ([2]; wild-type KSR): suppressed
MEK phosphorylation by RAF [3]: inactive
BRAF(V600E)-induced MAPK activation [5]: does not affect
Phospho-AMPK [6]: remains unchanged

IC50 (MEK1): 133 µM
IC50 ([1]; read-out: IC50 (ATP), KSR2, free ATP vs 2 μM ATP^biotin, KSR2-MEK1 complexes): 86 µM
Molecule: Nc1ncnc2c1ncn2[C@@H]1O[C@H](COP(=O)(O)OP(=O)(O)OP(=O)(O)O)[C@@H](O)[C@H]1O [ATP, reference compound]

KSR2-MEK1 probe competition (in words) [1]: greatly diminished competition
Molecule: COc1cc2ncnc(Nc3ccc(O)cc3)c2cc1OC.Cl [APS-1-82-1, 4-((6,7-Dimethoxyquinazolin-4-yl)amino)phenol hydrochloride]

KSR2-MEK1 probe competition (in words) [1]: competitor of probe-labelling
Molecule: COc1cc2ncnc(Nc3ccc(Oc4ccccc4)cc3)c2cc1OC.Cl [APS-1-68-2, 6,7-Dimethoxy-N-(4-phenoxyphenyl)quinazolin-4-amine hydrochloride]

KSR2-MEK1 probe competition (in words) [1]: greatly diminished
Molecule: COc1cc2/c(=N/c3ccc(Oc4ccccc4)cc3)ncn(C)c2cc1OC [APS-3-6, (Z)-N-(6,7-Dimethoxy-1-methylquinazolin-4(1H)-ylidene)-4-phenoxyaniline]

KSR2-MEK1 probe competition (in words) [1]: diminished
Molecule: COc1cc2ncnc(Nc3ccc(OCc4ccccc4)cc3)c2cc1OC.O=C(O)C(F)(F)F [APS-2-12, N-(4-(Benzyloxy)phenyl)-6,7-dimethoxyquinazolin-4-amine 2,2,2-trifluoroacetate]

KSR2-MEK1 probe competition (in words) [1]: greatly diminished competition
Molecule: COc1ccc(Nc2ncnc3cc(OC)c(OC)cc23)cc1.Cl [APS-1-70-1, 6,7-Dimethoxy-N-(4-methoxyphenyl)quinazolin-4-amine hydrochloride]

Kd (MEK1 (1-393)): 0.051 µM
B1: B-RAF (modified variant for high-yield expression in E. coli) (enzyme)
chain: RDSSDDWEIPDGQITVGQRIGSGSFGTVYKGKWHGDVAVKMLNVTAPTPQQLQAFKNEVGVLRKTRHVNILLFMGYSTKPQLAIVTQWCEGSSLYHHLHASETKFEMKKLIDIARQTARGMDYLHAKSIIHRDLKSNNIFLHEDNTVKIGDFGLATVKSRWSGSHQFEQLSGSILWMAPEVIRMQDSNPYSFQSDVYAFGIVLYELMTGQLPYSNINNRDQIIFMVGRGSLSPDLSKVRSNCPKRMKRLMAECLKKKRDERPSFPRILAEIEELARELSG
modifications: biotinylated with EZ-Link Sulfo-NHS-Biotin

Kd (KSR2(KD):MEK1 complex): 1.99 µM
B2: B-RAF(F667E) (in the modified variant for E. coli expression) (enzyme)
chain: B1 chain with F224E
modifications: biotinylated with EZ-Link Sulfo-NHS-Biotin

— article PMC5161575 (Nature, 2016)
